Bioassay records deposited in PubChem BioAssay by several laboratories.
HSV augment: increases HSV replication in cells | HSV replication augmentation in cells, fold increase | actives 0.005% (n = 220,000) | maximum fold increase; in the data active = maximum fold increase above about 1.5; inconclusive = no clear call, values can overlap the other calls; tested in PC3 cells
STAT3 activator: STAT3 signaling activation; U3A cells, IL-6 STAT3-luciferase reporter, luminescence; 100% = signal with IL-6 EC80 alone; activation (% of control), % at 5.6 µM; actives 0.91% (n = 190,000); AID 871;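 active = activation above the screen-wide mean of compound activation plus 3 SD, cut at about 130% in these data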;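 also: 0% = background luminescence of wells with medium and substrate only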
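Material: human STAT1-deficient U3A cells with stable STAT3-luciferase reporter / Probe or stimulus: IL-6 stimulus at 33 ng/mL final / Schedule: 1 h compound pre-exposure, 6 h IL-6 stimulation, 37 °C / Technique: luminescence / Read-out basis: percent of IL-6-only median luminescence / Control set: IL-6-only high control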
STAT1 blocker: reduces IFN-gamma driven STAT1 reporter signal | NIH 3T3 STAT1-luciferase reporter, luminescence | inhibition, % at 5.5 µM | AID 920 | actives 0.35% (n = 200,000);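 active = inhibition above a set limit, the mean inhibition across all tested compounds plus 3 SD, cut at about 34% in these data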;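 also: 0% = IFN-gamma with DMSO and 100% = IFN-gamma with 300 µM nifuroxazide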
STAT3 inh: STAT3 signaling inhibition; U3A cells, IL-6 STAT3-luciferase reporter, luminescence; host cell line lacks STAT1; inhibition, % at 5.5 µM; actives 0.89% (n = 190,000); AID 862;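 active = inhibition above the mean inhibition across all screened compounds plus 3 SD, cut at about 44% in these data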;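 also: 0% = DMSO only wells and 100% = 100 µM nifuroxazide control wells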
STAT1 act: increases IFN-gamma driven STAT1 reporter signal | NIH 3T3 STAT1-luciferase reporter, luminescence; 100% = IFN-gamma alone, no compound | activation (% of control), % at 5.5 µM | actives 2.6% (n = 200,000) | AID 932;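 active = activation above the screen-wide mean activation plus 3 SD, cut at about 130% in these data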;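 also: raw ratio to IFN-gamma control signal so 100% means no change and 0% no light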
KCC2 mod: modulators of human KCC2 chloride dependent transport | KCC2 cells, thallium flux FluoZin-2 fluorescence | Q9H2X9 | actives 2.2% (n = 190,000) | AID 1456 | B-score of Tl+ flux slope (higher = more flux/activation; lower = inhibition) at 10 µM;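 active = thallium flux slope and its plate-corrected score both differing from the plate sample mean at a set confidence after two filtering rounds, in either direction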;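 also: slope of fluorescence scaled to starting intensity during 10 to 20 s after thallium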
KCC2 sec1: KCC2 (human) modulation, secondary assay; shares compounds with KCC2 mod; HEK293-KCC2, thallium flux, FluoZin2 fluorescence; active compounds read high; normalised thallium flux (F/F0 slope) at 10 µM; actives 15% (n = 3,700); AID 1713;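 active = thallium flux slope above the same plate's solvent-only control mean plus 3 SD; inconclusive = the two replicate wells disagree; inactive = no significant difference from solvent-only control wells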
KCC2 bumet counter: thallium flux persisting under bumetanide in KCC2 cells, counter-screen secondary assay; shares compounds with KCC2 mod; HEK293-KCC2 + bumetanide/ouabain, thallium flux FluoZin2; active compounds read high; normalized thallium flux at 10 µM; actives 49% (n = 3,700); AID 1714;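 active = thallium entry rate above the same plate's blocked-transporter control wells by more than 3 SD; inconclusive = the two repeat wells disagree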;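 also: raw slope of fluorescence over initial fluorescence between 10 and 20 s after thallium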
KCC2 secondary2: confirmation of human KCC2 transport modulators; shares compounds with KCC2 mod; normalized thallium flux at 10 µM; HEK293-KCC2, thallium flux FluoZin2 fluorescence; actives lie on both sides; F/F0 rise rate, 10–20 s post-thallium; actives 23% (n = 3,700); AID 1715;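 active = thallium flux slope more than 3 SD above or below the plate's solvent-only control mean, mostly below; inconclusive = the two repeat wells disagreed; inactive = no significant shift from solvent-only controls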;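 also: raw slope with 0.1% DMSO as baseline and bumetanide as block control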
HEK counter1: parental HEK flux effect, counter-screen; AID 1716; actives 46% (n = 3,700); thallium flux rate (normalised fluorescence) at 10 µM; HEK293 parental cells, thallium flux FluoZin2, ouabain; baseline-ratio fluorescence slope, 10–20 s after thallium; shares compounds with KCC2 mod;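 active = thallium flux rate significantly above the same plate's solvent-only control wells, beyond their mean plus 3 SD; inconclusive = the two replicate wells gave conflicting results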
KCC2 ouabain: confirmation of human KCC2 modulators with ouabain; shares compounds with KCC2 mod; HEK293-KCC2, thallium flux FluoZin2 fluorescence; bidirectional: low = inhibitor, high = activator; raw Tl+ flux slope (below DMSO = inhibition, above = activation) at 10 µM; actives 48% (n = 3,700);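 active = thallium flux slope beyond 3 SD from same-plate DMSO control mean in most replicates, usually higher, sometimes lower; inconclusive = repeat tests gave conflicting results; inactive = no significant difference from controls in most replicates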;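 also: slope of initial-normalized fluorescence between seconds 10 and 20 after thallium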
HEK293 Tl flux2: acts in parental HEK cells, second KCC2 counter-screen | actives 33% (n = 3,700) | thallium flux slope at 10 µM | HEK293 parental, thallium flux FluoZin-2 fluorescence slope | AID 1718 | shares compounds with KCC2 mod;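 active = thallium flux slope above the same plate's solvent-control mean plus 3 SD in both duplicate wells; inconclusive = duplicate wells that disagreed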;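 also: run without ouabain in cells lacking the KCC2 cotransporter; slope of fluorescence scaled to its starting value between 10 and 20 s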
Starred values were filed as active, the others as inactive; i = inactive; ? = inconclusive; / = not tested or not shown. The list is not random: actives were taken first. Their share in the collection is about 5.5%.

SMILES	HSV augment	STAT3 activator	STAT1 blocker	STAT3 inh	STAT1 act	KCC2 mod	KCC2 sec1	KCC2 bumet counter	KCC2 secondary2	HEK counter1	KCC2 ouabain	HEK293 Tl flux2
c1ccc2sc(NC3=NCN(CCN4CCOCC4)CN3)nc2c1	i	91	2	13	96	1.3	/	/	/	/	/	/
Cc1ccc(OCc2n[nH]c(=S)n2-c2ccccc2)cc1C	i	102	-2	0	101	47*	0.0068	0.069*	0.043*	0.02*	0.049*	0.024*
COC(=O)C(Cc1ccc(O)cc1)NC(=O)c1ccccc1OC (stereo unspecified)	i	102	-2	4	103	-5.2*	0.0089	?	0.031	0.0085	0.018	0.011
Cc1ccc(C)c(C2=NNC(=NCc3ccccc3)SC2)c1	i	104	-9	0	108	8.9*	0.01	0.038*	0.036	?	0.033*	?
Cc1ccc(-n2c(C3CC3c3ccc(Cl)cc3)n[nH]c2=S)cc1 (stereo unspecified)	i	104	-1	2	101	-0.021	/	/	/	/	/	/
COc1cccc(-n2c(SCC(=O)N3CCCCC3)nc3c([nH]c4ccccc43)c2=O)c1	/	/	9	/	91	1	/	/	/	/	/	/
Cc1nn(-c2ccccc2)c(C)c1NC(=O)COc1ccc(Br)cc1Cl	i	90	8	7	93	-0.038	/	/	/	/	/	/
COc1ccc(CCNC(=O)CCc2ccc(S(=O)(=O)NC(C)C)cc2)cc1	i	98	9	1	92	-0.65	/	/	/	/	/	/
O=C(NCc1ccc2c(c1)CCO2)Nc1ccccc1	i	/	/	/	/	0.11	/	/	/	/	/	/
O=C1CS/C(=C/C(=O)c2cccc(Cl)c2)N1	i	103	6	-2	94	6.8*	?	0.024*	0.03	0.011*	0.051*	0.011*
O=C(Nc1ccc2oc(-c3ccccc3)nc2c1)c1ccc2c(c1)OCCO2	i	85	-2	19	102	-3*	0.0079	0.0068	0.029	0.007	0.035*	?
COC(=O)c1ccc(/C(O)=C(\C#N)c2nc3ccccc3s2)cc1	i	103	-17	-1	115	-6.8*	0.008	0.0068	0.034	0.0038	0.013*	0.01
O=C(CN(Cc1ccccc1)S(=O)(=O)c1ccc2c(c1)OCCO2)Nc1ccc2c(c1)OCCO2	i	98	-10	9	109	/	0.0066	0.0041	0.025*	0.0062*	?	0.0093
COc1ccc(C(=O)Oc2ccc(F)cc2C(=O)/C=C/c2ccc(OC)c(OC)c2)cc1	/	99	-1	0	101	-0.73	/	/	/	/	/	/
COCCNC(=O)COc1ccc(C)cc1C	i	101	7	-4	93	-4.4*	0.009	0.0067	0.03	0.0075	0.02	?
COC(=O)C1=C(C(=O)OC)[C@@H]2N(Cc3ccccc3)c3ccccc3[C@@]23C[C@@H](C(=O)OC)N(C(C)=O)C3=N1	i	/	/	/	/	-1.1*	0.0073	0.0046	0.034	0.0073	0.021	0.011
